Experimental data taken from ChEMBL document CHEMBL1124186, “Synthesis and evaluation of tylosin-related macrolides modified at the aldehyde function: a new series of orally effective antibiotics” (1988).
In brackets after ≈: the same amount, converted by molar mass.

How the values were obtained:
Mus musculus [1] = experiment: Peripheral plasma levels in mice after oral administration of 100 mg/kg dose for 0.25 hr; type: functional, organism-based; design: dose 100 mg/kg
Summary of the method: (§1)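 Mice were given the compound orally and sampled for peripheral plasma at each time point. Plasma was assayed microbiologically against Micrococcus luteus seeded in Antibiotic Medium 1. Inhibition zone sizes were read, and concentrations were calculated from each compound's own standard curve. Each value is the mean of five mice per time point.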

Mus musculus [2] = experiment: Peripheral plasma levels in mice after oral administration of 50 mg/kg dose for 0.25 hr; type: functional, organism-based; design: dose 50 mg/kg; summary of the method: as §1
Rattus norvegicus [3] = experiment: Peripheral plasma levels in rats after oral administration of 100 mg/kg dose for 4 hr; type: functional, organism-based; design: dose 100 mg/kg
Summary of the method: (§2)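 Rats received 100 mg/kg orally and were sampled for peripheral plasma. Concentrations were measured by Micrococcus luteus agar-diffusion microbiological assay in Antibiotic Medium 1, with zone sizes converted using the standard curve for the appropriate compound. Each value is the average of three rats per time point.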

Haemophilus influenzae = experiment: In vitro antimicrobial activity against Haemophilus influenzae.; type: functional
Staphylococcus aureus = experiment: In vitro antimicrobial activity against Staphylococcus aureus X1; type: functional
Mus musculus [4] = experiment: Peripheral plasma levels in mice after oral administration of 100 mg/kg dose for 0.5 hr; type: functional, organism-based; design: dose 100 mg/kg; summary of the method: as §1
Mus musculus [5] = experiment: Peripheral plasma levels in mice after oral administration of 50 mg/kg dose for 2 hr; type: functional, organism-based; design: dose 50 mg/kg; summary of the method: as §1
Streptococcus pyogenes [6] = experiment: In vitro antimicrobial activity against Streptococcus pyogenes C203; type: functional
Enterococcus faecium = experiment: In vitro antimicrobial activity against Streptococcus faecium X66; type: functional, streptococcus fae-cium
Streptococcus pyogenes [7] = experiment: In vivo effective dose against experimental infections in rodent caused by Streptococcus pyogenes C203 when administered sc; type: functional
Mus musculus [8] = experiment: Peripheral plasma levels in mice after oral administration of 50 mg/kg dose for 0.5 hr; type: functional, organism-based; design: dose 50 mg/kg; summary of the method: as §1
Rattus norvegicus [9] = experiment: Peripheral plasma levels in rats after oral administration of 100 mg/kg dose for 0.5 hr; type: functional, organism-based; design: dose 100 mg/kg; summary of the method: as §2
Streptococcus pneumoniae = experiment: In vitro antimicrobial activity against Streptococcus pneumoniae; type: functional
Rattus norvegicus [10] = experiment: Peripheral plasma levels in rats after oral administration of 100 mg/kg dose for 0.25 hr; type: functional, organism-based; design: dose 100 mg/kg; summary of the method: as §2
Mus musculus [11] = experiment: Peripheral plasma levels in mice after oral administration of 50 mg/kg dose for 1 hr; type: functional, organism-based; design: dose 50 mg/kg; summary of the method: as §1
Rattus norvegicus [12] = experiment: Peripheral plasma levels in rats after oral administration of 100 mg/kg dose for 2 hr; type: functional, organism-based; design: dose 100 mg/kg; summary of the method: as §2
[13] = test system: Staphylococcus epidermidis; experiment: In vitro antimicrobial activity against Staphylococcus epidermidis EPI1; type: functional
Mus musculus [14] = experiment: Peripheral plasma levels in mice after oral administration of 100 mg/kg dose for 1 hr; type: functional, organism-based; design: dose 100 mg/kg; summary of the method: as §1
Rattus norvegicus [15] = experiment: Peripheral plasma levels in rats after oral administration of 100 mg/kg dose for 1 hr; type: functional, organism-based; design: dose 100 mg/kg; summary of the method: as §2
Streptococcus pyogenes [16] = experiment: In vivo effective dose against experimental infections in rodent caused by Streptococcus pyogenes C203 when administered orally; type: functional; details: po
Cutibacterium acnes = experiment: In vitro antimicrobial activity against anaerobic bacteria propionibacterium acnes 79; type: functional
Phocaeicola vulgatus = experiment: In vitro antimicrobial activity against anaerobic bacteria bacteroides vulgatus 1211; type: functional
Clostridium septicum = experiment: In vitro antimicrobial activity against anaerobic bacteria clostridium septicum 1128; type: functional
Clostridium perfringens = experiment: In vitro antimicrobial activity against anaerobic bacteria clostridium perfringens 81,; type: functional
[17] = test system: Peptostreptococcus anaerobius; experiment: In vitro antimicrobial activity against anaerobic bacteria eubacterium peptostreptococcus anaerobius 1428,; type: functional
[18] = test system: Prevotella melaninogenica; experiment: In vitro antimicrobial activity against anaerobic bacteria bacteroides melaninogenicus 2736; type: functional
Bacteroides fragilis [19] = experiment: In vitro antimicrobial activity against anaerobic bacteria bacteroides fragilis 1936B,; type: functional
Bacteroides fragilis [20] = experiment: In vitro antimicrobial activity against anaerobic bacteria bacteroides fragilis 111; type: functional
Clostridioides difficile = experiment: In vitro antimicrobial activity against anaerobic bacteria Clostridium difficile 2994; type: functional
Bacteroides fragilis [21] = experiment: In vitro antimicrobial activity against anaerobic bacteria bacteroides fragilis 1877; type: functional
Eikenella corrodens = experiment: In vitro antimicrobial activity against anaerobic bacteria bacteroides corrodens 1874; type: functional
[22] = In vitro antimicrobial activity against anaerobic bacteria peptostreptococcus intermedius 1264; type: functional
Chlamydia trachomatis = experiment: In vitro antimicrobial activity against chlamydia trachomatis.; type: functional
Anaerococcus prevotii = experiment: In vitro antimicrobial activity against anaerobic bacteria peptococcus prevoti 1281; type: functional
[23] = test system: Prevotella melaninogenica; experiment: In vitro antimicrobial activity against anaerobic bacteria bacteroides melaninogenicus 1856,; type: functional
[24] = test system: Bacteroides thetaiotaomicron; experiment: In vitro antimicrobial activity against anaerobic bacteria bacteroides thetaiotaomicron 1438; type: functional
[25] = test system: Peptoniphilus asaccharolyticus; experiment: In vitro antimicrobial activity against anaerobic bacteria peptococcus asaccharolyticus 1302; type: functional
[26] = test system: Fusobacterium necrophorum; experiment: In vitro antimicrobial activity against anaerobic bacteria usobacterium necrophorum 6054A; type: functional
Collinsella aerofaciens = experiment: In vitro antimicrobial activity against anaerobic bacteria eubacterium aerofaciens 1235; type: functional
Fusobacterium = experiment: In vitro antimicrobial activity against anaerobic bacteria fusobacterium symbiosum 1470; type: functional

| Compound | Concentration (Rattus norvegicus [3]) [µg/mL] | MIC (Haemophilus influenzae) [µg/mL] | MIC (Staphylococcus aureus) [µg/mL] | MIC (Streptococcus pyogenes [6]) [µg/mL] | MIC (Enterococcus faecium) [µg/mL] | ED50 (Streptococcus pyogenes [7]) [mg/kg] | Concentration (Rattus norvegicus [9]) [µg/mL] | MIC (Streptococcus pneumoniae) [µg/mL] | Concentration (Rattus norvegicus [10]) [µg/mL] | Concentration (Rattus norvegicus [12]) [µg/mL] | MIC [13] [µg/mL] | Concentration (Rattus norvegicus [15]) [µg/mL] | ED50 (Streptococcus pyogenes [16]) [mg/kg] | also measured |
| --- | --- | --- | --- | --- | --- | --- | --- | --- | --- | --- | --- | --- | --- | --- |
| CC[C@H]1OC(=O)C[C@@H](O)[C@H](C)[C@@H](O[C@@H]2O[C@H](C)[C@@H](O[C@H]3C[C@@](C)(O)[C@@H](O)[C@H](C)O3)[C@H](N(C)C)[C@H]2O)[C@@H](CCN2C(=O)c3ccccc3C2=O)C[C@@H](C)C(=O)/C=C/C(C)=C/[C@@H]1CO[C@@H]1O[C@H](C)[C@@H](O)[C@@H](OC)[C@H]1OC | 1.4 | > 128 | 1 (≈ 0.955 µM) | 2 (≈ 1.91 µM) | > 128 | > 6.3 | 1.6 | 32 (≈ 30.6 µM) | 0.5 | 1.4 | 1 (≈ 0.955 µM) | 2.1 | 23 | Concentration (Mus musculus [1]): 13.1 µg/mL; Concentration (Mus musculus [2]): 2.4 µg/mL; Concentration (Mus musculus [4]): 6 µg/mL; Concentration (Mus musculus [5]): 1.3 µg/mL; Concentration (Mus musculus [8]): 2.2 µg/mL; Concentration (Mus musculus [11]): 1.6 µg/mL; Concentration (Mus musculus [14]): 6.9 µg/mL |
| CC[C@H]1OC(=O)C[C@@H](O)[C@H](C)[C@@H](O[C@@H]2O[C@H](C)[C@@H](O)[C@H](N(C)C)[C@H]2O)[C@@H](CCSc2ccccc2)C[C@@H](C)C(=O)/C=C/C(C)=C/[C@@H]1CO[C@@H]1O[C@H](C)[C@@H](O)[C@@H](OC)[C@H]1OC | 4.2 | – | 0.25 (≈ 0.289 µM) | 0.25 (≈ 0.289 µM) | 8 (≈ 9.24 µM) | 10 | 1.3 | 2 (≈ 2.31 µM) | 0.5 | 2.9 | 0.25 (≈ 0.289 µM) | 2.5 | – | – |
| CC[C@H]1OC(=O)C[C@@H](O)[C@H](C)[C@@H](O[C@@H]2O[C@H](C)[C@@H](O)[C@H](N(C)C)[C@H]2O)[C@@H](CCOc2ccc(CN3CCCCCC3)cc2)C[C@@H](C)C(=O)/C=C/C(C)=C/[C@@H]1CO[C@@H]1O[C@H](C)[C@@H](O)[C@@H](OC)[C@H]1OC | – | 32 (≈ 33.3 µM) | 0.5 (≈ 0.52 µM) | 0.5 (≈ 0.52 µM) | 8 (≈ 8.32 µM) | 1.9 | – | 1 (≈ 1.04 µM) | – | – | 0.5 (≈ 0.52 µM) | – | 27 | – |
| CC[C@H]1C[C@@H](C)C(=O)/C=C/C(C)=C/[C@H](CO)[C@@H](CC)OC(=O)C[C@@H](O)[C@H](C)[C@H]1O[C@@H]1O[C@H](C)[C@@H](O)[C@H](N(C)C)[C@H]1O | – | 32 (≈ 54.8 µM) | 4 (≈ 6.85 µM) | 8 (≈ 13.7 µM) | 16 (≈ 27.4 µM) | > 30 | – | 8 (≈ 13.7 µM) | – | – | 8 (≈ 13.7 µM) | – | 75 | MIC (Cutibacterium acnes): 2 µg/mL (≈ 3.43 µM); MIC (Phocaeicola vulgatus): > 8 µg/mL; MIC (Clostridium septicum): 2 µg/mL (≈ 3.43 µM); MIC (Clostridium perfringens): 2 µg/mL (≈ 3.43 µM); MIC [17]: > 8 µg/mL; MIC [18]: > 8 µg/mL; MIC (Bacteroides fragilis [19]): > 8 µg/mL; MIC (Bacteroides fragilis [20]): > 8 µg/mL; MIC (Clostridioides difficile): 2 µg/mL (≈ 3.43 µM); MIC (Bacteroides fragilis [21]): > 8 µg/mL; MIC (Eikenella corrodens): > 8 µg/mL; MIC [22]: > 8 µg/mL; MIC (Chlamydia trachomatis): 0.5 µg/mL (≈ 0.857 µM); MIC (Anaerococcus prevotii): > 8 µg/mL; MIC [23]: > 8 µg/mL; MIC [24]: > 8 µg/mL; MIC [25]: > 8 µg/mL; MIC [26]: 8 µg/mL (≈ 13.7 µM); MIC (Collinsella aerofaciens): 2 µg/mL (≈ 3.43 µM); MIC (Fusobacterium): > 8 µg/mL |
